Measured values published in article PMC5796531 (Chemistry (Weinheim an der Bergstrasse, Germany), 2014).
pIC50: −log10 of the molar value. Like-named read-outs stand apart in the source and are kept apart here.

What was measured:
Assay type in all cases: cell-based, human
[1] = tested on: KB head and neck cancer cells; assay: MTT cell growth inhibition assay, KB; conditions: read-out: IC50 values, KB
In short: (§1)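 MTT assay: cells seeded at 1 × 10^5/well and allowed to adhere 24 h (37°C, 5% CO2). Compound was diluted from DMSO:water (1:3) stock into incomplete medium; finals 300–0.07 μM for 24 h. After a PBS rinse, cells got MTT (5 mg/ml) for 3 h; formazan dissolved in DMSO; A540 read. % viability = OD sample/OD control ×100. IC50 from dose-response curve fitting. Three independent duplicate sets; untreated and cisplatin controls.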

[2] = tested on: HEK293 non-cancerous cells; assay: MTT cell growth inhibition assay, HEK293; conditions: read-out: IC50 values, HEK293
In short: as §1

[3] = tested on: SNU80 thyroid cancer cells; assay: MTT cell growth inhibition assay, SNU80; conditions: read-out: IC50 values, SNU80
In short: as §1

[4] = tested on: T98G brain cancer cells; assay: MTT cell growth inhibition assay, T98G; conditions: read-out: IC50 values, T98G
In short: as §1

[5] = tested on: T98G cells; assay: Cellular uptake by fluorescence detection; conditions: 1–4 μM
In short: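 T98G cells in 96-well plates were allowed to adhere for 12 h, then exposed to 1–4 μM at 37°C in complete medium. After a PBS wash and medium replacement, cell-associated fluorescence was read on a plate reader (ex 330, em 485 nm). Free ligand served as the positive control. Microscopy: cells on glass slides, 2 μM overnight, ex 340–380 / barrier 435–485 filters.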

| Structure (SMILES) | pIC50 ([1]; KB head and neck cancer cells, MTT, 24 h treatment) | pIC50 ([2]; HEK293 non-cancerous cells, MTT, 24 h treatment) | pIC50 ([3]; SNU80 thyroid cancer cells, MTT, 24 h treatment) | pIC50 ([4]; T98G brain cancer cells, MTT, 24 h treatment) | pIC50 ([1]; Homo sapiens, 24 h) | pIC50 ([2]; Homo sapiens, HEK293, 24 h) | pIC50 ([3]; Homo sapiens, 24 h) | cellular uptake: fluorescence detected in cells [5] | pIC50 ([4]; Homo sapiens, T98G, 24 h) |
| --- | --- | --- | --- | --- | --- | --- | --- | --- | --- |
| N.N.[Cl][Pt][Cl] [cisplatin, reference compound] | 4.14 | 4.76 | 4.31 | 4.16 | – | – | – | – | – |
| O=C(Nc1ccc(C#Cc2ccncc2)cc1)c1cccc(C(=O)Nc2ccc(C#Cc3ccncc3)cc2)n1 [Complex 1, N,N′-bis(4-(pyridin-4-ylethynyl)phenyl)pyridine-2,6-dicarboxamide] | – | – | – | – | 3.90 | 3.81 | 3.97 | very weak fluorescence | 3.84 |
